# Compounds with a hit are over-represented: about 9.4% of the library has one in this group of screens.
# Lmaj promast: reduces viability of Leishmania major promastigotes; resazurin fluorescence viability; AID 1063; actives 9% (n = 200,000); inhibition, % at 10 µM; in the data active = inhibition above about 50%;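 also: promastigotes grown with compound for 44 hours at 28 °C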
# Mdm2 MdmX PPI: human Mdm2/MdmX binding inhibition. actives 3% (n = 330,000). inhibition, % at 8 µM. AID 485346. SaOS-2 split-luciferase Mdm2/MdmX complementation, luminescence;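 active = inhibition of at least 50% at 8 µM in the primary screen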
# Target sequence (O15151 whole entry, looked up): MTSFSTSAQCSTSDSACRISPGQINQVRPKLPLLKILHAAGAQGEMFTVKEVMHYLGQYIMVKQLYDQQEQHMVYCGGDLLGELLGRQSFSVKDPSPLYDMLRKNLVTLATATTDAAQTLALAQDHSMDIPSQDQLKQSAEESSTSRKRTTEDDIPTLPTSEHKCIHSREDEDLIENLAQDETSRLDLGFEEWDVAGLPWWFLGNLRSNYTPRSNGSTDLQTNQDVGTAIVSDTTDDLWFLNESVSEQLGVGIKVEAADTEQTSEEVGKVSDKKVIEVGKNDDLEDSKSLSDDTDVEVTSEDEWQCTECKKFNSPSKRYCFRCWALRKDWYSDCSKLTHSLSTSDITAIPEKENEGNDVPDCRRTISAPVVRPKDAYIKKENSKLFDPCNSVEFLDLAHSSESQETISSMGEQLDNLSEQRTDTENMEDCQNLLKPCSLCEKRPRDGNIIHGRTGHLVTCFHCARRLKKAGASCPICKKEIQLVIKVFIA
# Target sequence (Q00987 whole entry, looked up): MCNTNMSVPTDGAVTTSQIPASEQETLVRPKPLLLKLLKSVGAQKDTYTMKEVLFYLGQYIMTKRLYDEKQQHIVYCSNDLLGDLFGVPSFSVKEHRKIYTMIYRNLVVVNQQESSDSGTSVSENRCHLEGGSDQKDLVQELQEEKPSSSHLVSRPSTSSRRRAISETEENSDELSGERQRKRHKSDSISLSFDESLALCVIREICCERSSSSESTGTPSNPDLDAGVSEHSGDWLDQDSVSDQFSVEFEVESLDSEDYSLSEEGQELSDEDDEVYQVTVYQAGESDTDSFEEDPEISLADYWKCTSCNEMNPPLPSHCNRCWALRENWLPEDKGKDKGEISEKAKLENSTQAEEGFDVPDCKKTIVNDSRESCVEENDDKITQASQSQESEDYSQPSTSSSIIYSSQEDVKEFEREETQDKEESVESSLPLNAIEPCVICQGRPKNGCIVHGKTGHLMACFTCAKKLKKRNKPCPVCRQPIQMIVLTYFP
# CSC inhib: cancer stem cell inhibition. actives 1.1% (n = 300,000). cancer stem cell-like cells viability, luminescence. inhibition, % at 7.5 µM; in the data active = inhibition above about 75%; inconclusive = no clear call, values can overlap the other calls; tested in HMLE shEcad cells
# Beta cell apopt: beta cell apoptosis inhibition | INS-1E cytokine-induced death, ATP luminescence, 48 h; percent of positive-control rescue, neutral wells zero | protection from apoptosis, % (concentration not given with the values) | actives 0.8% (n = 300,000);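 active = Every replicate reaches about 75%, or at least half do and their mean reaches it too, limit read from the data; inconclusive = At least half of replicates reach the limit but their mean does not; inactive = Under half of replicates reach the limit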;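 also: 0% = cytokine-treated negative control wells and 100% = positive control rescue; higher means more ATP so stronger rescue from cytokine killing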
# SKKanGAS inh: blocks kanamycin growth of S. pyogenes SKKanGAS strain; BacTiter-Glo, 6 h; inhibition, % at 7.5 µM; actives 1.3% (n = 300,000); AID 1662;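 active = mean replicate score, as percent of positive control median, at least 50; inconclusive = mean below 50 but one replicate at or above 50; inactive = mean and every replicate below 50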;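 also: strain carries kanamycin resistance gene driven by streptokinase promoter and grows in 40 µg/ml kanamycin; loss of luminescence reflects streptokinase promoter inhibition or plain growth inhibition; 0% = median of DMSO wells and 100% = positive control at its reference dose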
# T cruzi inh: T. cruzi replication inhibition; AID 1885; actives 1.4% (n = 300,000); inhibition, % (no concentration beside the values); T. cruzi beta-gal in NIH3T3, luminescence, 90 h;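 active = mean inhibition across valid replicates above about 55%, limit read from the data; inconclusive = mean below that limit but half or more replicates reach it; inactive = mean below it, under half of replicates reach it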;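 also: signal also drops with host cell toxicity which is not excluded here; 0% = plate median of DMSO wells and 100% = zero luminescence signal; higher percent means less beta-gal luminescence so fewer parasites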
#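 Assay system: NIH/3T3 fibroblasts plus reporter T. cruzi. Amount: NIH/3T3 cells, 5,000 per well. Buffer or medium: DMEM, 2% fetal bovine serum. Doses: compound pinned at 50 nL/well, DMSO. Schedule: ≥90 h infection period, 3 h prior cell attachment. Signal: luminescent β-galactosidase signal after 60 min lysis. Read-out: parasite load inhibition, %.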
# * hit, by the source's call; ? = inconclusive; nt = no result given.
SMILES,Lmaj promast,Mdm2 MdmX PPI,CSC inhib,Beta cell apopt,SKKanGAS inh,T cruzi inh
OCC1(Cc2cccc(F)c2)CCN(Cc2ccc3cccc(F)c3n2)CC1,88*,14,1,2,2,28
CCN(CC(=O)Nc1c(F)cccc1F)C(=O)c1nn(C)c(=O)c2ccccc12,nt,-9,nt,-1,nt,nt
CCOC(=O)/C(C#N)=C/c1cc2ccccc2nc1Cl,4,27,0,1,-1,0
CC(C)CNC(=S)NC1CC2CCCC(C1)N2Cc1ccco1 (stereo not given),62*,0,6,-6,5,-11
CC(C)c1ccccc1NC(=S)NCC1(N(C)C)CCCCC1,nt,46,-6,-6,0,9
Fc1ccc(-n2cc(-c3ccccc3)c3c(NN4CCOCC4)ncnc32)cc1,97*,-5,22,3,-1,-7
O=S(=O)(c1ccc2nc(SCc3cccc(Cl)c3)[nH]c2c1)N1CCOCC1,18,8,3,3,-18,-1
CSCCCN1CCC(n2nccc2NC(=O)CCCc2ccccc2)CC1,nt,-12,-3,-6,20,18
CC(C)CCN1CCN(Cc2nc(-c3ccccc3)cs2)CC1CCO (stereo not given),85*,23,37,1,-10,13
Cc1ccc(C)c(N/C(N)=N/c2nc(C)cc(C)n2)c1,33,32,4,-8,-15,65*
O=C(CN1C(=O)c2ccc([N+](=O)[O-])cc2C1=O)NCCC1=CCCCC1,nt,8,-1,-10,0,-9
COC(=O)C1=C(C)N(c2ccc(C)c(C)c2)/C(=C/c2cccs2)C1=O,82*,20,26,0,4,40
CCOc1cc(C2Nc3cccc4cccc(c34)N2)ccc1O,9,13,-1,7,14,7
O=C(Nc1ccon1)c1csc2c1CCCC2,78*,6,-1,-1,5,10
O=C(COC(=O)c1c2c(nc3ccccc13)CCCC2)Nc1ccc2c(c1)OCO2,59*,41,13,9,18,13
CC1(C)CC(/C=C/c2ccccc2)=Nc2ccccc2N1,nt,-2,4,-7,-8,13
O=C(Nc1cccc(-c2cn3cccnc3n2)c1)c1ccc2c(c1)OCO2,98*,18,-5,8,7,7
CSc1ccccc1NC(=O)CN(C)C(=O)Cc1c(F)cccc1Cl,nt,10,6,1,0,-7
Nc1c2c(nc3ccc(Br)cc13)N(c1ccccc1)CC2,100*,-4,19,10,nt,nt
C#CCOCCOCCOCCNc1nc(N2CCN(C(=O)CCCCCCCCCCNC(=O)[C@@H](CCSC)n3cc(CCO)nn3)CC2)nc(N2CCN(C(=O)CCCCCCCCCCNC(=O)[C@H](CCCN=C(N)N)n3cc(C[C@@H](C)CC)nn3)CC2)n1,nt,-5,67,43,nt,nt
O=C(N/N=C/c1ccc([N+](=O)[O-])s1)c1ccncc1,100*,30,9,-52,-3,56*
Cc1ccccc1OCC(O)CN1CCCCC1 (stereo not given),13,-23,-10,1,9,-6
CCO[C@@H]1OC(C(=O)N2CCN(Cc3ccc4c(c3)OCO4)CC2)=C[C@H](c2csc3ccccc23)[C@H]1CCCO,72*,22,8,-1,14,37
CCOC(=O)c1csc(N/N=C2\CCCc3ccccc32)n1,nt,12,10,5,50*,-9
CCn1c(SCc2ccc(F)cc2)nc2ccccc2c1=O,nt,20,27,5,51*,9
SMILES,Lmaj promast,Mdm2 MdmX PPI,CSC inhib,Beta cell apopt,SKKanGAS inh,T cruzi inh
CCOc1ccccc1OCCN1CCC(Cc2ccccc2)CC1,99*,23,5,10,-3,18
Cn1c(=NC(=O)c2ccc(S(=O)(=O)N3CCCc4ccccc43)cc2)sc2cc(S(C)(=O)=O)ccc21,99*,20,0,12,3,52
O=C(Cn1cnc([N+](=O)[O-])n1)N/N=C/c1cccc2ccccc12,91*,5,0,2,1,52
Cc1scc(C(=O)N/N=C/c2ccc([N+](=O)[O-])o2)c1C,nt,21,nt,39,-1,39
O=[N+]([O-])c1ccc(S(=O)(=O)N2CCN(C3CCN(Cc4ccccc4)CC3)CC2)cc1,nt,-9,40,0,-2,?
COC(=O)c1ccc(NC(=O)COc2ccc([N+](=O)[O-])cc2)cc1,nt,-17,9,-2,0,6
COCCCC1CCN(C(=O)C2CCC(=O)N(CCc3cccc(F)c3)C2)CC1 (stereo not given),nt,9,-23,-4,1,30
O=C(Nc1ccc2c(c1)OCO2)C1CCN(S(=O)(=O)c2cccs2)CC1,10,0,12,5,6,6
Cc1ccc(NC(=O)CN2C(=O)NC3(CCCCC3C)C2=O)cc1S(=O)(=O)N1CCCCC1 (stereo not given),nt,8,-2,-4,-2,2
COc1c(O)ccc(/C=C(\C#N)c2nc3ccccc3[nH]2)c1[N+](=O)[O-],-2,9,5,1,55*,-14
CC(C)CCN1CCN(C2CCN(c3ccccc3)CC2)CC1CCO (stereo not given),89*,4,41,0,3,13
O=c1[nH]c2ccccc2c(O)c1-c1ccccc1[N+](=O)[O-],-6,24,-8,-4,0,11
CCOC(=O)N1CCN(CC(O)COCC2=CCC3CC2C3(C)C)CC1 (stereo not given),94*,15,-8,-17,2,51
COc1ccc(C(=O)N2CCCC(c3nc(-c4ccc(OC)c(OC)c4)no3)C2)c(OC)c1 (stereo not given),87*,9,6,3,-3,3
O=C(CSc1nc2ccccc2c(=O)n1-c1ccc(F)cc1)Nc1ccc(Cl)c(S(=O)(=O)N2CCOCC2)c1,95*,1,-3,4,29,32
